In ChEMBL document CHEMBL4196177, “Synthesis, Evaluation, and Structure-Activity Relationship Study of Lanosterol Derivatives To Reverse Mutant-Crystallin-Induced Protein Aggregation” (J Med Chem, 2018):
Residue numbers refer to the chain shown, from its start. Calls of active or inactive are those of the source. The calls are words filed in the database; no cut-off is given here.

Tests used:
[1] = test system: T1, Alpha-crystallin A chain (Homo sapiens), P02489 [Y118D]; assay: Inhibition of alpha-crystallin A Y118D mutant (unknown origin)-induced cytotoxicity in human HeLa cells assessed as increase in cell viability at 0.04 to 4 uM incubated for 12 hrs by CCK8 assay; type: cell-based
T1 sequence (whole entry): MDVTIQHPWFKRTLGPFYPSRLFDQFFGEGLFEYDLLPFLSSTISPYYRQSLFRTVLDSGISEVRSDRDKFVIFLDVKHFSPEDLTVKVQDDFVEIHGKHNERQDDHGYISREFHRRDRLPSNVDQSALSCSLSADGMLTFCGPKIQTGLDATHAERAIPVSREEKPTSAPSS

[2] = test system: T2, Alpha-crystallin B chain (Homo sapiens), P02511 [R120G]; assay: Inhibition of alpha-crystallin B R120G mutant (unknown origin)-induced cytotoxicity in human HeLa cells assessed as increase in cell viability at 0.04 to 4 uM incubated for 12 hrs by CCK8 assay; type: cell-based
T2 sequence (whole entry): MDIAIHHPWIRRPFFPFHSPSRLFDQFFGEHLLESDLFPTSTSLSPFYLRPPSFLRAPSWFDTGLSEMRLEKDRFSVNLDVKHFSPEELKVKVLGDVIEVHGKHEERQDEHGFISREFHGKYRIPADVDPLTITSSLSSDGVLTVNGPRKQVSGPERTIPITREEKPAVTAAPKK

[3] = test system: T3, Gamma-crystallin D (Homo sapiens), P07320 [W43R]; assay: Inhibition of gamma-crystallin D W43R mutant (unknown origin)-induced cytotoxicity in human HLE-B3 cells assessed as increase in cell viability at 0.04 to 4 uM incubated for 12 hrs by CCK8 assay; type: cell-based
T3 sequence (whole entry): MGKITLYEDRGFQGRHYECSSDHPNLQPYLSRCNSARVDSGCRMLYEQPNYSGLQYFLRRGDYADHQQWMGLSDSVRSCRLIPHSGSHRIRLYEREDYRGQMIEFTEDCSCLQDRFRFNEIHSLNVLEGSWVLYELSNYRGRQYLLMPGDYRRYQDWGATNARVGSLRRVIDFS

[4] = test system: T4, Beta-crystallin B2 (Homo sapiens), P43320 [V187E]; assay: Inhibition of beta-crystallin B2 V187E mutant (unknown origin)-induced cytotoxicity in human HeLa cells assessed as increase in cell viability at 0.04 to 4 uM incubated for 12 hrs by CCK8 assay; type: cell-based
T4 sequence (whole entry): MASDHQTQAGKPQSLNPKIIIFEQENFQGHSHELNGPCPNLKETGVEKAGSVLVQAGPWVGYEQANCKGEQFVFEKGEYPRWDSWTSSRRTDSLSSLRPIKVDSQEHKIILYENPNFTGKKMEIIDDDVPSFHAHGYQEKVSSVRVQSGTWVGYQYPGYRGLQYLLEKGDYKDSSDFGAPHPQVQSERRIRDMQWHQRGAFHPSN

[5] = test system: T3, Gamma-crystallin D (Homo sapiens), P07320 [W43R]; assay: Inhibition of gamma-crystallin D W43R mutant (unknown origin)-induced cytotoxicity in human HeLa cells assessed as increase in cell viability at 0.04 to 4 uM incubated for 12 hrs by CCK8 assay; type: cell-based
[6] = test system: T1, Alpha-crystallin A chain (Homo sapiens), P02489 [Y118D]; assay: Inhibition of alpha-crystallin A Y118D mutant (unknown origin)-induced cytotoxicity in human HLE-B3 cells assessed as increase in cell viability at 0.04 to 4 uM incubated for 12 hrs by CCK8 assay; type: cell-based
Homo sapiens = species on record: Homo sapiens; assay: Increase in cell viability of human HLE-B3 cells transfected with peGFP-N1 at 0.04 to 4 uM incubated for 12 hrs by CCK8 assay; type: functional
[7] = test system: T4, Beta-crystallin B2 (Homo sapiens), P43320 [V187E]; assay: Inhibition of beta-crystallin B2 V187E mutant (unknown origin)-induced cytotoxicity in human HLE-B3 cells assessed as increase in cell viability at 0.04 to 4 uM incubated for 12 hrs by CCK8 assay; type: cell-based
HeLa = assay: Increase in cell viability of human HeLa cells transfected with peGFP-N1 at 0.04 to 4 uM incubated for 12 hrs by CCK8 assay; type: functional, cell-based
[8] = test system: T5, Gamma-crystallin C (Homo sapiens), P07315 [G129C]; assay: Inhibition of gamma-crystallin C G129C mutant (unknown origin)-induced cytotoxicity in human HeLa cells assessed as increase in cell viability at 0.04 to 4 uM incubated for 12 hrs by CCK8 assay; type: cell-based
T5 sequence (whole entry): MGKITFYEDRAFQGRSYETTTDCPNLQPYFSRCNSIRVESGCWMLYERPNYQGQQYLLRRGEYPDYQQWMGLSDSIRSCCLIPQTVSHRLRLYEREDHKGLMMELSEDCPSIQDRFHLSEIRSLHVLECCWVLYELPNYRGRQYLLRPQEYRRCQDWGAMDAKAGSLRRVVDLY

[9] = test system: T5, Gamma-crystallin C (Homo sapiens), P07315 [G129C]; assay: Inhibition of gamma-crystallin C G129C mutant (unknown origin)-induced cytotoxicity in human HLE-B3 cells assessed as increase in cell viability at 0.04 to 4 uM incubated for 12 hrs by CCK8 assay; type: cell-based
[10] = test system: T2, Alpha-crystallin B chain (Homo sapiens), P02511 [R120G]; assay: Inhibition of alpha-crystallin B R120G mutant (unknown origin)-induced cytotoxicity in human HLE-B3 cells assessed as increase in cell viability at 0.04 to 4 uM incubated for 12 hrs by CCK8 assay; type: cell-based
[11] = test system: T5, Gamma-crystallin C (Homo sapiens), P07315 [G129C]; assay: Induction of redissolving of aggregated gamma-crystallin C G129C mutant (unknown origin) at 200 uM incubated for 24 hrs by transmission-electron-microscopy
Summary of the method: (§1)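 Pre-formed amyloid-like fibrils of mutant crystallin proteins were treated with compounds in liposomes or with a liposome vehicle. Fibrillar structures were then examined by negative-stain transmission electron microscopy.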

[12] = test system: T1, Alpha-crystallin A chain (Homo sapiens), P02489 [Y118D]; assay: Induction of redissolving of aggregated alpha-crystallin A Y118D mutant (unknown origin) at 200 uM incubated for 24 hrs by ThT-fluorescence based assay
Summary of the method: (§2)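 Purified mutant crystallin proteins, pre-formed into amyloid-like fibrils, were treated with compounds delivered in liposomes, with a liposome-only vehicle control. Redissolution was read as thioflavin T (ThT) fluorescence, n = 3.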

[13] = test system: T3, Gamma-crystallin D (Homo sapiens), P07320 [W43R]; assay: Induction of redissolving of aggregated gamma-crystallin D W43R mutant (unknown origin) at 200 uM incubated for 24 hrs by ThT-fluorescence based assay; summary of the method: as §2
[14] = test system: T6, Beta-crystallin B2 (Homo sapiens), P43320 [R188H]; assay: Induction of redissolving of aggregated beta-crystallin B2 R188H mutant (unknown origin) at 200 uM incubated for 24 hrs by transmission-electron-microscopy; summary of the method: as §1
T6 sequence (whole entry): T4 sequence (whole entry) with E187V, R188H

[15] = test system: T6, Beta-crystallin B2 (Homo sapiens), P43320 [R188H]; assay: Induction of redissolving of aggregated beta-crystallin B2 R188H mutant (unknown origin) at 200 uM incubated for 24 hrs by ThT-fluorescence based assay; summary of the method: as §2
[16] = test system: T3, Gamma-crystallin D (Homo sapiens), P07320 [W43R]; assay: Induction of redissolving of aggregated gamma-crystallin D W43R mutant (unknown origin) at 200 uM incubated for 24 hrs by transmission-electron-microscopy; summary of the method: as §1

SMILES	inhibition [1]	inhibition [2]	inhibition [3]	inhibition [4]	inhibition [5]	inhibition [6]	Activity (Homo sapiens)	inhibition [7]	Activity (HeLa)	inhibition [8]	inhibition [9]	inhibition [10]	Activity [11]	Activity [12]	Activity [13]	Activity [14]	Activity [15]	Activity [16]
C[C@H](CCCC(C)(C)O)[C@H]1CC[C@@]2(C)C3=C(CC[C@]12C)[C@@]1(C)C[C@@H](F)[C@@H](O)C(C)(C)[C@@H]1CC3	Active	Active	Active	Active	Active	Active	Active	Active	Active	Active	Active	Active	–	–	–	–	–	–
C[C@H](CCCC(C)(C)O)[C@H]1CC[C@@]2(C)C3=C(CC[C@]12C)[C@@]1(C)C[C@@H](F)[C@H](O)C(C)(C)[C@@H]1CC3	Active	Active	Active	Active	Active	Active	Active	Active	Active	Active	Active	Active	–	–	–	–	–	–
C[C@H](CCCC(C)(C)O)[C@H]1CC[C@@]2(C)C3=CC[C@H]4C(C)(C)[C@@H](O)CC[C@]4(C)C3=CC[C@]12C	Active	Active	Active	Active	Active	Active	Active	Active	Active	Active	Active	Active	–	–	–	–	–	–
C[C@H](CCCC(C)(C)O)[C@H]1CC[C@@]2(C)C3=C(CC[C@]12C)[C@@]1(C)CCC(=O)C(C)(C)[C@@H]1CC3	Active	Active	Active	Active	Active	Active	Active	Active	Active	Active	Active	Active	–	–	–	–	–	–
C[C@H](CCCC(C)(C)O)[C@H]1CC[C@@]2(C)[C@@]34CC[C@H]5C(C)(C)/C(=N/O)CC[C@]5(C)[C@]3(CC[C@]12C)O4	–	–	–	–	–	–	–	–	–	–	–	–	inactive	inactive	inactive	inactive	inactive	inactive
C[C@H](CCCC(C)(C)O)[C@H]1CC[C@@]2(C)C3=C(CC[C@]12C)[C@@]1(C)CC[C@H](O)C(C)(C)[C@@H]1CC3	Active	Active	Active	Active	Active	Active	Active	Active	Active	Active	Active	Active	Active	Active	Active	Active	Active	Active
